# ChEMBL document CHEMBL3616473, “Identification and in silico prediction of metabolites of the model compound, tebufenozide by human CYP3A4 and CYP2C19” (Bioorg Med Chem, 2015)
# How the values were obtained:
# [1] = molecular target: Cytochrome P450 2C19 (Homo sapiens, UniProt P33261); assay: Drug level in yeast cells expressing human CYP2C19 assessed as human CYP2C19-mediated compound formation by pre-incubated with 200 uM tebufenozide for 2 mins at 37 degC before NADPH addition by LC/MS method; assay type: ADME, cell-based; conditions: recombinant enzyme
# Cytochrome P450 2C19, sequence (P33261 whole entry): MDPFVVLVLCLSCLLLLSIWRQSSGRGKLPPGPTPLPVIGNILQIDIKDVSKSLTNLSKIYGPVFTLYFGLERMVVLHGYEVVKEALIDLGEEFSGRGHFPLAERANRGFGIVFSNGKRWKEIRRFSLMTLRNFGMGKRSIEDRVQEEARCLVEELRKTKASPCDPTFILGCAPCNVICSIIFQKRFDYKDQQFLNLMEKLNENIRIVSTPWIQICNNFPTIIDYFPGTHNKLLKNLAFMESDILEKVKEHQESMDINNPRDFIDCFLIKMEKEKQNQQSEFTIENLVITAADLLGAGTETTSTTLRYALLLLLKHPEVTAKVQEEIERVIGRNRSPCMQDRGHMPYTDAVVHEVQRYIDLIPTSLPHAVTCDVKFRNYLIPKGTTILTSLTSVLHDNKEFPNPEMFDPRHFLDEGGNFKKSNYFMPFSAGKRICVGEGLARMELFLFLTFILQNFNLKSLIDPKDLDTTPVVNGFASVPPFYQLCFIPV
# Method in brief: (§1)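 Microsomes with 67 nM human P450 in 100 mM phosphate buffer, pH 7.4, preincubated 2 min at 37 °C. Reaction started with NADPH (1 mM final) at 37 °C and stopped at various times with two volumes of acetonitrile and shaking. After centrifugation (7,000 G, 10 min), the acetonitrile phase was analysed by HPLC and by LC/MS (ESI positive mode, m/z 100-500).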
# [2] = Retention time of the compound by HPLC method; assay type: physicochemical
# [3] = molecular target: Cytochrome P450 3A4 (Homo sapiens, UniProt P08684); assay: Drug level in yeast cells expressing human CYP3A4 assessed as human CYP3A4-mediated compound formation by pre-incubated with 200 uM tebufenozide for 2 mins at 37 degC before NADPH addition by LC/MS method; assay type: ADME, cell-based; conditions: recombinant enzyme; method in brief: as §1
# Cytochrome P450 3A4, sequence (P08684 whole entry): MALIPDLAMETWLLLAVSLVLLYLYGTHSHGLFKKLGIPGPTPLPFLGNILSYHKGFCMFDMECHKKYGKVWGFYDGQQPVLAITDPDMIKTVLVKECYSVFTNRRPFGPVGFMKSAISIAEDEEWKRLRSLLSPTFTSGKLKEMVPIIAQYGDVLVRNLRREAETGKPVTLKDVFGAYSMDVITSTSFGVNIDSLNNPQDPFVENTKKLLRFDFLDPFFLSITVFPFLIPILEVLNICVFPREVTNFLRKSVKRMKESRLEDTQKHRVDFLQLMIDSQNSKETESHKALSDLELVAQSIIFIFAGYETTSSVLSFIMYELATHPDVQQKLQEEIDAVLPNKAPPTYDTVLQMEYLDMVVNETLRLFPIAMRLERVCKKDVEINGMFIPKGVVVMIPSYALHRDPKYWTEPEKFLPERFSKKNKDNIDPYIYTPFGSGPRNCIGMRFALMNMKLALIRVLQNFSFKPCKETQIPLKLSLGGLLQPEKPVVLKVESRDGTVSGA
# [4] = Selectivity index, ratio of Vmax for human CYP3A4-mediated metabolite-M1 formation to Vmax for human CYP2C19-mediated metabolite-M1 formation; conditions: recombinant enzyme
# Method in brief: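 Microsomes with 67 nM human CYP3A4 or CYP2C19 in 100 mM phosphate buffer, pH 7.4, with tebufenozide (1–50, 2% acetonitrile), preincubated 2 min at 37 °C. NADPH (1 mM final) was added, and reactions were stopped with acetonitrile after 5 min (CYP3A4) or 10 min (CYP2C19). M1 was quantified by HPLC, and Km and Vmax were fitted from rate (mol/min/mol P450) against substrate concentration.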
# [5] = Selectivity index, ratio of Km for human CYP3A4-mediated metabolite-M1 formation to Km for human CYP2C19-mediated metabolite-M1 formation; conditions: recombinant enzyme
SMILES,Drug metabolism [1],Retention_time [2],Drug metabolism [3],Ratio [4],Ratio [5]
CC(=O)c1ccc(C(=O)NN(C(=O)c2cc(C)cc(C)c2)C(C)(C)C)cc1,metabolite_detected,12 min,–,–,–
C=Cc1ccc(C(=O)NN(C(=O)c2cc(C)cc(C)c2)C(C)(C)C)cc1,metabolite_detected,15 min,–,–,–
CCc1ccc(C(=O)NN(C(=O)c2cc(C)cc(C)c2)C(C)(C)CO)cc1,–,14.5 min,metabolite_detected,–,–
Cc1cc(C)cc(C(=O)N(NC(=O)c2ccc(C(C)O)cc2)C(C)(C)C)c1 (racemic),metabolite_detected,9.5 min,metabolite_detected,–,–
CCc1ccc(C(=O)NN(C(=O)c2cc(C)cc(CO)c2)C(C)(C)C)cc1,–,10.5 min,metabolite_detected,–,–
CCc1ccc(C(=O)NN(C(=O)c2cc(C)cc(C)c2)C(C)(C)C)cc1 [TEBUFENOZIDE],–,–,–,6,4
